Reference: ChEMBL document CHEMBL1150295, “Synthesis and receptor binding properties of 2beta-alkynyl and 2beta-(1,2,3-triazol)substituted 3beta-(substituted phenyl)tropane derivatives” (Bioorg Med Chem, 2008)

Key:
[1] = target: Sodium-dependent noradrenaline transporter (Homo sapiens, UniProt P23975); test: Displacement of [3H]nisoxetine from norepinephrine transporter
[2] = target: Sodium-dependent serotonin transporter (Homo sapiens, UniProt P31645); test: Displacement of [3H]paroxetine from serotonin transporter
Sodium-dependent serotonin transporter, sequence (P31645 whole entry): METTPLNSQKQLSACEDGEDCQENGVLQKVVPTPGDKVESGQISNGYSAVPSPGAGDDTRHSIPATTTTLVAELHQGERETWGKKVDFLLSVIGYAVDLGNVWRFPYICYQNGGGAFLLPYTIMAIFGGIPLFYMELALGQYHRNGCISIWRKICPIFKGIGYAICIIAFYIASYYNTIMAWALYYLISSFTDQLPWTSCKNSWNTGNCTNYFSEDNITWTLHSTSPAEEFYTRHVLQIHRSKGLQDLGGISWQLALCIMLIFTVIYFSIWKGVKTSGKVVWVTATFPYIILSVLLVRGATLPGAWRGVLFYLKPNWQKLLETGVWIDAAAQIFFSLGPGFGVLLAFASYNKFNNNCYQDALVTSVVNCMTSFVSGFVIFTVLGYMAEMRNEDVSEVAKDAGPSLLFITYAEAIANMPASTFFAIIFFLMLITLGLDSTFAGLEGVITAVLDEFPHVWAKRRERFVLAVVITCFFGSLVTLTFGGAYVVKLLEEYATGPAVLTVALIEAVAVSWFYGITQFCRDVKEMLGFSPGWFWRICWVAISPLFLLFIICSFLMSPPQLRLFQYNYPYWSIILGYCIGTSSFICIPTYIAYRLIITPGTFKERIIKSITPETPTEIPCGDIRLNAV

[3] = target: Sodium-dependent dopamine transporter (Homo sapiens, UniProt Q01959); test: Displacement of [3H]WIN-35428 from dopamine transporter
Sodium-dependent dopamine transporter, sequence (Q01959 whole entry): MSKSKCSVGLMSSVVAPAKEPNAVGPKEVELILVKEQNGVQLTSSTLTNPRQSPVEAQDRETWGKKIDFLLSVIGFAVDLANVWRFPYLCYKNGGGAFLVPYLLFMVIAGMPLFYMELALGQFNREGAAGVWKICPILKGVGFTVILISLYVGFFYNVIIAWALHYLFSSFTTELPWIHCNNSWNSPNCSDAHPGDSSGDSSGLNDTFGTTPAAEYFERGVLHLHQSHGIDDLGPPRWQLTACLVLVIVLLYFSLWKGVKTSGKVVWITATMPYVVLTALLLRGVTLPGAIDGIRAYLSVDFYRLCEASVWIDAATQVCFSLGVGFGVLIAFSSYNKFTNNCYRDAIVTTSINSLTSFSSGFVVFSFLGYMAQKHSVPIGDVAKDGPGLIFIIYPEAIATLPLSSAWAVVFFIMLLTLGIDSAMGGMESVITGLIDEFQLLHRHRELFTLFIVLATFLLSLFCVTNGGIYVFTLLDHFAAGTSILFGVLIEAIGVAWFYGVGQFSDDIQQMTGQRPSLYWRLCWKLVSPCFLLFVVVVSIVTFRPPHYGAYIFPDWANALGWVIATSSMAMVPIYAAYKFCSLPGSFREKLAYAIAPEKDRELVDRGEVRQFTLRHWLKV
Outline: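 Competitive radioligand binding at membrane dopamine transporter; 0.5 nM [3H]WIN35,428 final concentration. Mean ± standard error of three or four experiments, each in triplicate.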

[4] = Selectivity for dopamine transporter over serotonin transporter
[5] = Selectivity for dopamine transporter over norepinephrine transporter

Sodium-dependent noradrenaline transporter, sequence (P23975 whole entry): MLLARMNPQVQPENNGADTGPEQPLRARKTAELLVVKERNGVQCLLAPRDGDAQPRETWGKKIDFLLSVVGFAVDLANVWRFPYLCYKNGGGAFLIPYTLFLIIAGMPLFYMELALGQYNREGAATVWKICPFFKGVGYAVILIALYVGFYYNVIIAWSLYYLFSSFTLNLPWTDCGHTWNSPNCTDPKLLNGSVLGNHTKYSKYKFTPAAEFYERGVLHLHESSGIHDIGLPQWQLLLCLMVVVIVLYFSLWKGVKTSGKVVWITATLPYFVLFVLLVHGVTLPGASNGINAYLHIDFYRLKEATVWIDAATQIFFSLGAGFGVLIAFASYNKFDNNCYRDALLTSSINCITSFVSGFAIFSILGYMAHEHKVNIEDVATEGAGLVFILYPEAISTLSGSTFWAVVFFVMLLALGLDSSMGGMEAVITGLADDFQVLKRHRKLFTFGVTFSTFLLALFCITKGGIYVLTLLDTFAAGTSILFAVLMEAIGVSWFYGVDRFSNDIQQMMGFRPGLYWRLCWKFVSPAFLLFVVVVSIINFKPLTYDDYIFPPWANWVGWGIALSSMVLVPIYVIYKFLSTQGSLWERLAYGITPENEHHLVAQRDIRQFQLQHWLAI

| SMILES | Ki [1] | Ki [2] | IC50 [3] | Selectivity ratio [4] | Selectivity ratio [5] |
| --- | --- | --- | --- | --- | --- |
| CN1[C@H]2CC[C@@H]1[C@H](C=C(Br)Br)[C@@H](c1ccc(Cl)cc1)C2 | 49 nM | 76 nM | 1.4 nM |  |  |
| CN1[C@H]2CC[C@@H]1[C@@H](c1cn(CCN3CCCCC3)nn1)[C@@H](c1ccc(Cl)cc1)C2 | 430 nM | 138 nM | 8 nM |  |  |
| CN1[C@H]2CC[C@@H]1[C@@H](C#Cc1ccccc1)[C@@H](c1ccc(Cl)cc1)C2 | 14 nM | 81 nM | 0.8 nM |  |  |
| CN1[C@H]2CC[C@@H]1[C@@H](C#Cc1ccc(N)cc1)[C@@H](c1ccc(Cl)cc1)C2 | 50 nM | 19 nM | 2.2 nM |  |  |
| Cc1ccc([C@H]2C[C@@H]3CC[C@H]([C@H]2C#Cc2ccccc2)N3C)cc1 | 31 nM | 730 nM | 0.8 nM |  |  |
| CN1[C@H]2CC[C@@H]1[C@@H](c1cn(Cc3ccccc3)nn1)[C@@H](c1ccc(Cl)cc1)C2 | 2560 nM | 161 nM | 47 nM |  |  |
| Cc1ccc([C@H]2C[C@@H]3CC[C@H]([C@@H]2C=C(Br)Br)N3C)cc1 | 55 nM | 252 nM | 3.6 nM |  |  |
| C#C[C@H]1[C@@H](c2ccc(C)cc2)C[C@@H]2CC[C@H]1N2C | 150 nM | 54 nM | 11 nM |  |  |
| Cc1ccc([C@H]2C[C@@H]3CC[C@H]([C@H]2C=C(Br)Br)N3C)cc1 | 3.4 nM | 39 nM | 0.23 nM |  |  |
| C#C[C@H]1[C@@H](c2ccc(Cl)cc2)C[C@@H]2CC[C@H]1N2C | 75 nM | 18 nM | 3.6 nM |  |  |
| CN1[C@H]2CC[C@@H]1[C@@H](C#Cc1ccc([N+](=O)[O-])cc1)[C@@H](c1ccc(Cl)cc1)C2 | 230 nM | 620 nM | 0.9 nM | 689 | 256 |
| CN1[C@H]2CC[C@@H]1[C@@H](C=C(Br)Br)[C@@H](c1ccc(Cl)cc1)C2 | 3.5 nM | 7 nM | 0.32 nM |  |  |
| COC(=O)[C@H]1[C@@H](c2ccccc2)C[C@@H]2CC[C@H]1N2C | 556 nM |  | 23 nM |  |  |
